Our source for the EC50, %max and inhibition values is ChEMBL document CHEMBL1136933 (J Med Chem, 2009).

The target in assay [1] is T1, Muscarinic acetylcholine receptor M5 (Homo sapiens, UniProt P08912).
T1 sequence (P08912 whole entry): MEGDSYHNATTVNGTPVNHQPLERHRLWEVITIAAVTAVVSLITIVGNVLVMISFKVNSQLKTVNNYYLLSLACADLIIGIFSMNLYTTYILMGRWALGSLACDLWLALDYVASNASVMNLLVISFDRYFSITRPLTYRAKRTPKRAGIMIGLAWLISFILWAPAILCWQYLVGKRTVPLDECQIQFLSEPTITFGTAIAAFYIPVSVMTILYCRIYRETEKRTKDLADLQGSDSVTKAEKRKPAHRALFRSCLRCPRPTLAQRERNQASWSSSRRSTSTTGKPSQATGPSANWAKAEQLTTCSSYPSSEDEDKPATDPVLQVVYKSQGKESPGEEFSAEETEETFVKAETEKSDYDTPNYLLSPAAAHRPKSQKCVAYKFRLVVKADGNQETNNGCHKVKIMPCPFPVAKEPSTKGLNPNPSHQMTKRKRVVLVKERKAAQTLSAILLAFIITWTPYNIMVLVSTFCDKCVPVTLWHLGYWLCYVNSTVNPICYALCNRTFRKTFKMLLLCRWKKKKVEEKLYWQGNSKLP
The assay can be described thus: Activation of human muscarinic M5 receptor expressed in CHO cells coexpressing Gq protein assessed as potentiation of acetylcholine-induced intracellular Ca2+ mobilization. It is filed as functional, cell-based. (Calcium assays in cells follow changes in intracellular calcium, usually with a dye or a luminescent sensor.)

Assay [2] has as its target T2, Muscarinic acetylcholine receptor M5 (Homo sapiens) (UniProt P08912).
T2 sequence (whole entry): T1 sequence (P08912 whole entry)
The assay can be described thus: Activation of human muscarinic M5 receptor expressed in CHO cells coexpressing Gq protein assessed as potentiation of acetylcholine-induced intracellular Ca2+ mobilization at 30 uM relative to acetylcholine. It is filed as functional, cell-based.

The target in assay [3] is T3, Muscarinic acetylcholine receptor M1 (Rattus norvegicus) (UniProt P08482).
T3 sequence (whole entry): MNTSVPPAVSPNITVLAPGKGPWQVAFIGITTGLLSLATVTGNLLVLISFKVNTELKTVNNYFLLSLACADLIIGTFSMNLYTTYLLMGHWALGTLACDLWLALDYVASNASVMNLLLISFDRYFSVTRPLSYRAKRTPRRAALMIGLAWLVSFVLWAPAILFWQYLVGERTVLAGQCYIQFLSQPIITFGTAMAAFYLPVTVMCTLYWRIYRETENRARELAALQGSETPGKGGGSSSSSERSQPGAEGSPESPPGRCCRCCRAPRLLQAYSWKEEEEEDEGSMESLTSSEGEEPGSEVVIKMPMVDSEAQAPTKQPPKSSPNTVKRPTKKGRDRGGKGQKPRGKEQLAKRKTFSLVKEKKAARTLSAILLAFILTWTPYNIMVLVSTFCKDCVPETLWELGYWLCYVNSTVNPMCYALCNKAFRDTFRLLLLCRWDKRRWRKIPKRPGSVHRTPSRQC
The assay is described as follows: Activation of rat muscarinic M1 receptor expressed in CHO cells co-expressing Gq protein assessed as potentiation of acetylcholine-induced intracellular Ca2+ mobilization at 30 uM relative to acetylcholine. It is filed as functional, cell-based.

Assay [4] addresses T4, Muscarinic acetylcholine receptor M1 (Rattus norvegicus, UniProt P08482).
T4 sequence (P08482 whole entry): T3 sequence (whole entry)
The assay is described as follows: Activation of rat muscarinic M1 receptor expressed in CHO cells co-expressing Gq protein assessed as potentiation of acetylcholine-induced intracellular Ca2+ mobilization. It counts as functional, cell-based.

In assay [5] the target is T5, Muscarinic acetylcholine receptor M4 (Rattus norvegicus, UniProt P08485).
T5 sequence (P08485 whole entry): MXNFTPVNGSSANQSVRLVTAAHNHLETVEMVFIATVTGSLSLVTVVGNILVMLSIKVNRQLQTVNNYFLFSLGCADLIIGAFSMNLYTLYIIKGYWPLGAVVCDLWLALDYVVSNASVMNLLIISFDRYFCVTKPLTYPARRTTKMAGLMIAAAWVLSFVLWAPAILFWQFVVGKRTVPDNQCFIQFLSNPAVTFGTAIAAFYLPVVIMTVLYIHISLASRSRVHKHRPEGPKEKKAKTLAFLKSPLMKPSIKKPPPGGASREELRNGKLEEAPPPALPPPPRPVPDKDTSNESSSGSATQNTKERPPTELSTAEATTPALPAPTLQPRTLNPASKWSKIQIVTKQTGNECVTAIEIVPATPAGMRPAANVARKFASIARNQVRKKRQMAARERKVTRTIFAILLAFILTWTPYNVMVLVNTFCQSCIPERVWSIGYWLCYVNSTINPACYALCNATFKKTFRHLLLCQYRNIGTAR
The assay can be described thus: Activation of rat muscarinic M4 receptor expressed in CHO cells coexpressing chimeric Gqi5 protein assessed as potentiation of acetylcholine-induced intracellular Ca2+ mobilization. It is filed as functional, cell-based. The gist of the method: (§1)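 Calcium flux assay. Stable CHO lines were seeded at 5 × 10^4 cells/well (M1, M3, M5) or 6 × 10^4 cells/well (Gqi5 M2, M4) and grown overnight at 37 °C, 5% CO2. Cells were loaded 1 h at 37 °C with 2 µM Fluo-4 AM. […] At least three independent determinations, each in duplicate or more.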

Assay [6] has as its target T6, Muscarinic acetylcholine receptor M3 (Homo sapiens, UniProt P20309). The assay can be described thus: Activation of human muscarinic M3 receptor expressed in CHO cells coexpressing Gq protein assessed as potentiation of acetylcholine-induced intracellular Ca2+ mobilization. It is filed as functional, cell-based. The method, boiled down: as §1
Target sequence in this assay (P20309 whole entry): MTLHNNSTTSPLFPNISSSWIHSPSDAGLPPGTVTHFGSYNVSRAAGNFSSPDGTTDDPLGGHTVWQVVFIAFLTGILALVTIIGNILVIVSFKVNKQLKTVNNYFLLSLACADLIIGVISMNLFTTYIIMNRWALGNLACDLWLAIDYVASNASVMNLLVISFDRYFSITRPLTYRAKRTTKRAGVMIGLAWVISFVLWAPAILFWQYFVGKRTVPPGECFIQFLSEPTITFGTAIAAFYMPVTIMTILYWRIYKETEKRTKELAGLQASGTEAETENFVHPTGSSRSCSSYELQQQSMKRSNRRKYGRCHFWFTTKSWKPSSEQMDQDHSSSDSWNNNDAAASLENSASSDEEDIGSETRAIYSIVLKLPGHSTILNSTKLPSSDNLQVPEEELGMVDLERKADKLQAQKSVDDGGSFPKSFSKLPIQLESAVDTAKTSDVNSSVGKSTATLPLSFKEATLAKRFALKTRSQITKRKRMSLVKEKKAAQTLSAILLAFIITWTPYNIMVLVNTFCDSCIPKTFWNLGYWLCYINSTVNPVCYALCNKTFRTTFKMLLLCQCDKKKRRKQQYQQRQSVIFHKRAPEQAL
Assay [7] deals with T7, Muscarinic acetylcholine receptor M2 (Rattus norvegicus) (UniProt P10980).
T7 sequence (whole entry): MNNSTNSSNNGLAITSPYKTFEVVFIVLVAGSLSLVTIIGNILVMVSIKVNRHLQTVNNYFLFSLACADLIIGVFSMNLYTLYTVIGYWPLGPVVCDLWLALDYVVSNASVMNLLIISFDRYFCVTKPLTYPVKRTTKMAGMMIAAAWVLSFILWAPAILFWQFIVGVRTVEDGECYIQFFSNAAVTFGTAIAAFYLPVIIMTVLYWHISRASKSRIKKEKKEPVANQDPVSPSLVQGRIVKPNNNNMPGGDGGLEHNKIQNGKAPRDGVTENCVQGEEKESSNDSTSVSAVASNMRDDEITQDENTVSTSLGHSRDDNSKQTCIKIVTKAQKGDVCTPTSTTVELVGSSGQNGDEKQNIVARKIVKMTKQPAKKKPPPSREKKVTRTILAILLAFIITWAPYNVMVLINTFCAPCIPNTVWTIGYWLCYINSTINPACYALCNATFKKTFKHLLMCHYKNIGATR
The assay is described as follows: Activation of rat muscarinic M2 receptor expressed in CHO cells coexpressing chimeric Gqi5 protein assessed as potentiation of acetylcholine-induced intracellular Ca2+ mobilization at 30 uM relative to acetylcholine. It is filed as functional, cell-based.

Assay [8] addresses T6, Muscarinic acetylcholine receptor M3. The assay is described as follows: Activation of human muscarinic M3 receptor expressed in CHO cells coexpressing Gq protein assessed as potentiation of acetylcholine-induced intracellular Ca2+ mobilization at 30 uM relative to acetylcholine. It counts as functional, cell-based.
Target sequence in this assay (P20309 whole entry, looked up): as the sequence (P20309 whole entry) above
Assay [9] deals with T8, Muscarinic acetylcholine receptor M2 (Rattus norvegicus, UniProt P10980).
T8 sequence (P10980 whole entry): T7 sequence (whole entry)
The assay is described as follows: Activation of rat muscarinic M2 receptor expressed in CHO cells co-expressing chimeric Gqi5 protein assessed as potentiation of acetylcholine-induced intracellular Ca2+ mobilization. It counts as functional, cell-based. The method, boiled down: as §1

Assay [10] deals with T2, Muscarinic acetylcholine receptor M5 (Homo sapiens). The assay is described as follows: Inhibition of [3H]NMS binding to human muscarinic M5 receptor expressed in CHO cells coexpressing Gq protein at 30 uM by scintillation counting. It counts as cell-based.

Usually EC50 stands for the concentration needed to bring the measured effect to its halfway point. In the case of `O=C1C(=O)N(Cc2ccc(C(F)(F)F)cc2)c2c(Cl)cccc21`, the EC50 in assay [1] is 2.11 µM; in assay [4], 3.2 µM; in assay [5] (read-out: EC50), more than 10 µM; in [6], 2.22 µM; in assay [9] (read-out: EC50), 2.84 µM. Also, the %max stood at 70.8% in assay [2], 67% in assay [3], 55% in assay [7] and 78% in assay [8].
As usually defined, the inhibition is the share of the control response that was lost under treatment. On to `O=C1C(=O)N(Cc2ccc(Br)cc2)c2ccccc21`, for which the EC50 was 4.08 µM in assay [1]; 6.04 µM in assay [4]; “Not Active” in assay [5] (cho); 6.38 µM in [6]; “Not Active” in assay [9] (cho). In addition, the %max in assay [2] came to 74.4%; in assay [3] it was 82.4%; in assay [8], 65.5%. This molecule also came in with an inhibition in assay [10] of 50%.
